In brackets after ≈: the same amount, converted by molar mass.

For the assay, the system named is Mycobacterium tuberculosis. In words: Antitubercular activity against Mycobacterium bovis BCG after 7 days by alamar blue assay. It counts as functional. The note with it: variant bovis BCG, 168 h. The procedure, abridged:
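Frozen BCG stock thawed, lightly sonicated, diluted in Dubos broth/OADC to 4 × 10^4 bacteria/well; compounds at varied concentrations in PBS/2.5-5% DMSO, 37 °C for 7 days, then Alamar Blue 24 h. Ethambutol control; triplicate.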
Compound `Cc1ccc(S(=O)(=O)C2=C(S(=O)(=O)c3ccc(C)cc3)C(=O)c3ncccc3C2=O)cc1` returned an MIC of 6.3 µg/mL (≈ 13.5 µM). Then `O=C1C(Cl)=C(NCCBr)C(=O)c2ncccc21`, with 6.3 µg/mL (≈ 20 µM); and `O=C1C(NCCCl)=C(Cl)C(=O)c2ncccc21`, with 6.3 µg/mL (≈ 23.2 µM); and `O=C1C(Cl)=C(NCCCl)C(=O)c2ncccc21`, with 12.5 µg/mL (≈ 46.1 µM). Regarding `Cc1ccc2c(n1)C(=O)C(Cl)=C(NCCBr)C2=O`, the MIC worked out at 12.5 µg/mL (≈ 37.9 µM). For `Cc1ccc2c(n1)C(=O)C(NCCBr)=C(Cl)C2=O`, the MIC was 12.5 µg/mL (≈ 37.9 µM). In the case of `CNC1=C(SC)C(=O)c2cccnc2C1=O` it was over 50 µg/mL; in that of `CNC1=C(Sc2ccccc2)C(=O)c2ncccc2C1=O`, 12.5 µg/mL (≈ 42.2 µM).

As to `CNC1=C(Sc2ccccc2)C(=O)c2cccnc2C1=O`, the MIC is 12.5 µg/mL (≈ 42.2 µM). `CNC1=C([S+](C)[O-])C(=O)c2ncccc2C1=O` (stereo unspecified): the minimal inhibitory concentration (MIC) came to 25 µg/mL (≈ 99.9 µM). For the compound `Cc1ccc2c(n1)C(=O)C(Cl)=C(Cl)C2=O`, the MIC came to 6.3 µg/mL (≈ 26 µM). In the case of `O=C1c2cccnc2C(=O)C2SCCNC12` (stereo unspecified) it was 6.3 µg/mL (≈ 26.9 µM); in that of `O=C1C2=C(NCCS2)C(=O)c2ncccc21`, 6.3 µg/mL (≈ 27.1 µM). With `C[S+]([O-])C1=C(N)C(=O)c2cccnc2C1=O` (stereo unspecified), the MIC worked out at 1.56 µg/mL (≈ 6.6 µM).

For `CNC1=C(Cl)C(=O)c2cccnc2C1=O`, 12.5 µg/mL (≈ 56.1 µM) was the least that counted as inhibitory (MIC). Then `CSC1=C(N)C(=O)c2cccnc2C1=O`, with 6.3 µg/mL (≈ 28.6 µM); and `CNC1=C(SC)C(=O)c2ncccc2C1=O`, with 12.5 µg/mL (≈ 53.4 µM); and `CSC1=C(SC)C(=O)c2ncccc2C1=O`, with 6.3 µg/mL (≈ 25.1 µM). In the case of `O=C1C(NCCBr)=C(Cl)C(=O)c2ncccc21` it was 3.13 µg/mL (≈ 9.92 µM); in that of `O=C1C(NC(c2ccccc2)c2ccccc2)=C(Cl)C(=O)c2ncccc21`, 6.3 µg/mL (≈ 16.8 µM).

`CNC1=C(Cl)C(=O)c2ncccc2C1=O`: inhibition of growth (MIC) required 12.5 µg/mL (≈ 56.1 µM). In the case of `CNC1=C([S+](C)[O-])C(=O)c2cccnc2C1=O` (stereo unspecified) it was over 50 µg/mL; in that of `CS(=O)(=O)C1=C(N)C(=O)c2cccnc2C1=O`, 25 µg/mL (≈ 99.1 µM). On to `Cc1ccc(S(=O)(=O)C2=C(Cl)C(=O)c3ncccc3C2=O)cc1`, for which the MIC was over 50 µg/mL.

For `O=C1C(Sc2ccccc2)=C(Sc2ccccc2)C(=O)c2ncccc21`, the MIC was over 50 µg/mL.

In turn, `Oc1c(Sc2ccccc2)c(Sc2ccccc2)c(O)c2ncccc12` showed an MIC of 25 µg/mL (≈ 66.2 µM).

The values above are taken from ChEMBL document CHEMBL1157933, “The anti-cancer, anti-inflammatory and tuberculostatic activities of a series of 6,7-substituted-5,8-quinolinequinones” (Bioorg Med Chem, 2010).
